Data: ChEMBL document CHEMBL3233000, “Cytotoxic ent-kaurane diterpenoids from Isodon wikstroemioides” (J Nat Prod, 2014)

Columns and labels:
Assay type in all cases: functional, cell-based
HL-60 = assay: Cytotoxicity against human HL60 cells assessed as growth inhibition after 48 hrs by MTS assay; conditions: HL-60, 48 h
In short: (§1)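 Cell lines from ATCC, grown in RPMI-1640 or DMEM with 10% FBS at 37 °C, 5% CO2. Cells seeded, incubated 12 h at 37 °C, then screened at 40 μM for 48 h with MTS read-out. Where growth inhibition reached 50%, retested at 0.064, 0.32, 1.6, 8 and 40 μM in triplicate. Cisplatin and paclitaxel were positive controls. IC50 by Reed and Muench method.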

SMMC-7721 = assay: Cytotoxicity against human SMMC7721 cells assessed as growth inhibition after 48 hrs by MTS assay; conditions: SMMC-7721, 48 h; in short: as §1
A549 = assay: Cytotoxicity against human A549 cells assessed as growth inhibition after 48 hrs by MTS assay; conditions: A549, 48 h; in short: as §1
MCF7 = assay: Cytotoxicity against human MCF7 cells assessed as growth inhibition after 48 hrs by MTS assay; conditions: MCF7, 48 h; in short: as §1
SW480 = assay: Cytotoxicity against human SW480 cells assessed as growth inhibition after 48 hrs by MTS assay; conditions: SW480, 48 h; in short: as §1
RAW264.7 = assay: Inhibition of nitric oxide production in LPS-stimulated mouse RAW264.7 cells after 18 hrs by griess reagent based plate reader analysis; conditions: RAW264.7, 18 h
In short: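 RAW264.7 macrophages seeded at 2 × 10^5 cells/well. Treated with serial dilutions (top concentration 25 μM), then stimulated with LPS 1 μg/mL for 18 h. Supernatant NO measured with Griess reagents, absorbance 550 nm. MG-132 was the positive control. Viability was checked in parallel by MTT (595 nm) to exclude cytotoxic interference.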

Structure (SMILES)	IC50 (HL-60) [µM]	IC50 (SMMC-7721) [µM]	IC50 (A549) [µM]	IC50 (MCF7) [µM]	IC50 (SW480) [µM]	IC50 (RAW264.7) [µM]
C=C1C(=O)[C@@]23[C@H](O)C[C@@H]4C(C)(C)CCC[C@@]4(C)[C@@H]2[C@@H](O)[C@H](O)[C@@H]1[C@H]3O [RABDOLOXIN B]	2.9	3.4	4.4	3	2.4	1.9
C=C1[C@H]2C[C@@]3(CC[C@@H]4[C@@](C)(CO)CCC[C@@]4(C)[C@@H]3C[C@@H]2O)[C@@H]1O	> 10	> 10	> 10	> 10	> 10	23.9
C=C1C(=O)[C@@]23[C@H](O)C[C@@H]4[C@@](C)(CO)CCC[C@@]4(C)[C@@H]2C[C@H](O)[C@@H]1[C@H]3OC(C)=O	> 10	> 10	> 10	> 10	8.6	16.5
C=C1C(=O)[C@@]23[C@H](O)C[C@@H]4C(C)(C)CCC[C@@]4(C)[C@@H]2[C@@H](O)C[C@@H]1[C@H]3O [PHYLLOSTACHYSIN F]	3.3	2.1	2.3	1.5	1.1	1
